Screening results as filed in PubChem BioAssay.
A selection: hits, their analogues and other compounds. The true share with any hit is near 1.8%.
TCR-CD3 inh – human TCR-CD3 binding inhibition; TAMRA-labeled TCR probe fluorescence, biochemical; inhibition, % at 9.4 µM; 360,000 compounds, 0.37% hits; AID 651800; in the data active = inhibition above about 19%;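 also: recombinant mutant TCR 2C K166C tagged with TAMRA read by polarization; 0% = receptor in buffer alone and 100% = receptor with positive control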
ARNT-TACC3 inh – disruptors of human ARNT/TACC3 interaction; 390,000 compounds, 0.66% hits; inhibition, % at 9.99 µM; AlphaScreen His-ARNT PAS-B/GST-TACC3 binding, luminescence; TACC3 fragment carries E629A point mutation; AID 623870; Q9Y6A5;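 active = mean inhibition of replicates at least 50% and at least half of replicates each reaching 50%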;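 also: 0% = complete ARNT plus TACC3 wells and 100% = ARNT alone without TACC3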
SIAE primary – human SIAE inhibition, primary screen; Q9HAT2; 370,000 compounds, 0.69% hits; inhibition, % at 9.66 µM; AID 1053197; SIAE FP-Rh probe binding, fluorescence polarization;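 active = inhibition above a cutoff: mean of compounds within the control limits plus 3 SD of those, cut at about 17% in these data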;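 also: 0% = plate median of compound wells and 100% = probe without SIAE protein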
Target sequence (Q9HAT2 whole entry, looked up): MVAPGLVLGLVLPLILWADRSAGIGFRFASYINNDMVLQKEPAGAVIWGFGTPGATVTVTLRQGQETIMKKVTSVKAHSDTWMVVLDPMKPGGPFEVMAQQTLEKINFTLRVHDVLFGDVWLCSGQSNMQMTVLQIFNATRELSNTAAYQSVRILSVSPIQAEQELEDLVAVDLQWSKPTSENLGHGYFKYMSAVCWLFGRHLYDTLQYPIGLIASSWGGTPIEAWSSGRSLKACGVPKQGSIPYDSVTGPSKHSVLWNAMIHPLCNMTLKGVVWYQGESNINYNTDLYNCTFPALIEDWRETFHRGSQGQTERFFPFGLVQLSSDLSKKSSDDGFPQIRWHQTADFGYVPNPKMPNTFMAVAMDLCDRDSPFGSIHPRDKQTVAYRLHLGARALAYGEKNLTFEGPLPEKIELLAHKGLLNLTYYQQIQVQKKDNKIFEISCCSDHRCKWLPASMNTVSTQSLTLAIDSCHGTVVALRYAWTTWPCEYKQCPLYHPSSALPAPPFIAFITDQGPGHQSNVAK
HTRA1 inh – blocks human HTRA1 serine peptidase. 340,000 compounds, 0.5% hits. recombinant HTRA1, FP-rhodamine activity-based probe, fluorescence polarization. inhibition, % at 5.96 µM. Q92743; in the data active = inhibition above about 36%;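 also: 0% = enzyme with DMSO and 100% = wells lacking enzyme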
ABHD4 inh – inhibits mouse alpha/beta hydrolase domain 4. AID 720543. 370,000 compounds, 0.54% hits. purified mABHD4, FP-Rh probe fluorescence polarization. inhibition, % at 8.92 µM;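 active = inhibition exceeding the mean over every tested compound plus 3 SD, cut at about 30% in these data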;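 also: 0% = plate median of compound wells and 100% = S159A mutant with DMSO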
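Material: mouse ABHD4 enzyme, wild type; Benchmarks: S159A mutant high control, sample median low control; Buffer or medium: HEPES pH 7.0, NaCl, Pluronic buffer; Signal: fluorescence polarization; Read-out: percent inhibition of probe binding, normalized to plate controls; Timing: pre-incubation 45 min, probe exposure 60 min, at 25 °C; Dosing: 8.92 µM, single dose.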
ARNT Alpha ctr-1 – interferes with AlphaScreen signal, flagging false ARNT-TACC3 hits. shares compounds with ARNT-TACC3 inh. His-ARNT PASB-GST AlphaScreen artifact counter-screen, luminescence. AC50, µM (series often up to 68 µM), without a hit: at the top dose activity change, negative = signal decrease. 1,200 compounds, 50% hits. AID 651705;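 active = every separate test run was called active for a drop in luminescence, with AC50 within twice the top valid dose, actives reach about 71 µM in these data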
ARNT Alpha ctr-2 – AlphaScreen artifact flagged for ARNT-TACC3 inhibitors. Dual-tagged His-ARNT PASB-GST AlphaScreen artifact counter-screen. AC50, µM. 45 compounds, 70% hits. shares compounds with ARNT-TACC3 inh;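 active = luminescence drop, with half-maximal potency fitted within twice the sample's top valid dose, cut at about 70 µM in these data; inactive = the rest, including signal moving the wrong way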
The depositor's hits bear a star; · = not tested or not shown; [ ] = remark or other dose.

SMILES	TCR-CD3 inh	ARNT-TACC3 inh	SIAE primary	HTRA1 inh	ABHD4 inh	ARNT Alpha ctr-1	others
N#Cc1c(N(CCO)CCO)nc(N)c2c(N)nc3c(c12)CC(=O)N3Cc1cccs1	·	19	·	18	·	·
Clc1cc2cccnc2c2ccccc12	-8	5	0	-2	7	·
O=C(NCc1ccccc1)[C@@H]1CCCN1C(=O)[C@H]1CCCN1C(=O)c1ccc(F)c(F)c1	4	·	9	·	6	·
NC(=O)CC1Nc2cccc3cccc(c23)NC1=O (stereo unspecified)	16	-4	13	19	19	·
CCOc1ccc(C(c2c(C)[nH][nH]c2=O)c2c(C)[nH][nH]c2=O)cc1OC	0	6	1	0	4	·
Cc1ccccc1Nc1nnc(SCC(=O)NC(=O)NCc2ccco2)s1	4	62*	1	-19	6	-12%
COc1ccccc1NC(=S)NCCc1c[nH]c2ccccc12	1	13	3	-1	0	·
Cc1nnc(SCC(=O)Nc2nnc(-c3ccccc3)o2)s1	-5	56*	6	-5	-4	-31%
COc1ccc(NC(=O)N(C)C[C@@H]2Oc3ccc(NC(=O)Nc4ccccc4)cc3C(=O)N([C@@H](C)CO)C[C@@H]2C)cc1	·	-4	·	·	·	·
O=c1[nH]c(-c2ccccn2)nc2ccccc12	-6	64*	-8	0	0	-13%
COCc1cn(CC[C@@H]2CC[C@@H](NC(=O)c3ccc(F)cc3)[C@H](CO)O2)nn1	·	6	·	·	·	·
Cc1ccc(C(=O)Nc2nc(-c3ccccn3)cs2)s1	-4	54*	-3	-1	1	38µM*
O=C(N[C@H]1CC[C@@H](CCn2cc(-c3ccccn3)nn2)O[C@H]1CO)c1ccc(F)cc1	·	60*	·	·	·	43µM*
COc1ccccc1CNC(=O)C[C@H]1CC[C@H]2[C@@H](COC[C@H](O)CN2C(=O)Nc2ccccc2)O1	·	3	·	·	·	·
Cc1ccc(/C=C2\SC(=S)N(CCC(=O)NNC(=O)c3ccc(O)cc3)C2=O)cc1	0	12	-213	-116	-44	·
O=C(Nc1ccc(N2CCN(C(=O)c3ccccc3F)CC2)cc1)c1ncn[nH]1	8	59*	2	5	1	-18%
C[n+]1c(-c2ccccc2)cc2c(=Cc3ccccc3)c3ccccc3n21	-17	24	-68	-14	-108	·
COc1cccc(/C=N/NC(=O)C(=O)N2CCCCCC2)c1O	-4	60*	0	3	-4	-19%
Clc1cccc(N/N=C/c2ccc(N3CCOCC3)cc2)c1	1	-1	3	20	10	·
O=C(CC[C@H]1O[C@@H](n2cnc3c(NC(=O)c4ccccc4)ncnc32)[C@H](O)[C@@H]1O)NCC(F)(F)F	-8	·	-1	·	1	·
O=S(=O)(N[C@@H]1CC[C@H](CCn2cc(-c3ccccn3)nn2)O[C@@H]1CO)c1cccc(Cl)c1	·	66*	·	·	·	31µM*
Cc1cc(C(=O)Nc2ccc3c(c2)C(=O)N(C)[C@H]2CC[C@H](CC(=O)N[C@H](C)c4ccccc4)O[C@H]2CO3)no1	·	-16	·	·	·	·
CCSc1nnc(NC(=O)c2ccccn2)s1	-3	52*	-5	3	1	31µM*
O=C(C[C@@H]1C[C@@H]2c3cc(NC(=O)CC4CC4)ccc3O[C@@H]2[C@@H](CO)O1)NCc1ccccn1	·	-2	·	·	·	·
C[C@@H]1CN([C@H](C)CO)C(=O)Cc2cc(NC(=O)Nc3ccccc3)ccc2O[C@@H]1CN(C)C(=O)Nc1ccccc1	·	2	·	·	·	·
SMILES	TCR-CD3 inh	ARNT-TACC3 inh	SIAE primary	HTRA1 inh	ABHD4 inh	ARNT Alpha ctr-1	others
O=C(NCCCn1ccnc1)C(F)(F)C(F)(F)C(=O)NCCCn1ccnc1	4	51*	-4	2	5	-18%
O=C(NC[C@H]1[C@H](c2ccccc2)[C@@H](CO)N1Cc1ccccn1)C1CCCC1	·	18	·	·	·	·
O=c1c2cn[nH]c2[nH]c(=S)n1-c1ccccc1	-6	-4	3	6	12	·
CO[C@H]1CN(C)C(=O)c2ccc(NC(C)=O)cc2OC[C@H](C)N(C(=O)c2ccncc2)C[C@H]1C	·	-8	·	·	·	·
Cc1noc(C)c1NC(=O)N(C)C[C@@H]1Oc2c(NC(=O)c3ccncc3)cccc2C(=O)N([C@@H](C)CO)C[C@@H]1C	·	4	·	·	·	·
C[C@@H]1CN([C@H](C)CO)C(=O)c2cccc(NC(=O)Nc3cccc4ccccc34)c2O[C@@H]1CN(C)S(=O)(=O)c1cccs1	·	2	·	·	·	·
CCCCCCNc1cc2n(c(=O)n1)CCc1cc(OC)c(OC)cc1-2	-4	58*	-3	-7	1	-30%
CN(C)S(=O)(=O)c1cccc(NC(=S)NC(=O)c2ccco2)c1	0	·	-1	-3	0	·
CC(=O)N1CCC(=NNC(=O)CSc2cc(C)c(Br)cc2C)CC1	1	3	0	3	3	·
Cc1cccc(C(=O)Nc2nnc(-c3ccco3)o2)c1	2	56*	4	4	3	-35%
Cc1nn2c(nc1=O)NNC2(C)C(C)(C)C (stereo unspecified)	-2	64*	1	2	2	-3%
COc1ccc(C(=O)Nc2nc3ccccc3[nH]2)cc1S(=O)(=O)N1CCOCC1	-2	51*	-11	-1	-2	-29%
CC(C)CC#Cc1cnc2c(c1)C(=O)N([C@H](C)CO)C[C@@H](C)[C@H](CN(C)S(C)(=O)=O)O2	·	7	·	·	·	·
CN1CCN(C(=O)c2cc(-c3ccccc3)on2)CC1	-5	-4	2	3	-5	3%[38 µM]
COc1ccc(NC(=O)N2C[C@H]3[C@@H](c4ccccc42)[C@@H](CO)N3C(=O)C2CCCC2)cc1	·	-10	·	·	·	·
Cc1ccc(C)c(S(=O)(=O)N2CCCOC2CNC(=O)C(=O)NCCCn2ccnc2)c1 (stereo unspecified)	5	56*	9	4	5	-7%
C[C@@H]1CN([C@H](C)CO)C(=O)c2cc(NC(=O)Nc3ccc(C(F)(F)F)cc3)ccc2O[C@@H](C)CCCCO[C@@H]1CN(C)Cc1ccc2c(c1)OCO2	·	56*	·	·	·	26µM*
CC(C)C(=O)NC(c1ccco1)c1cc(Cl)c2cccnc2c1O (stereo unspecified)	·	·	·	·	·	·	ARNT Alpha ctr-2=43*
C[C@H]1CN([C@@H](C)CO)C(=O)c2cc(NC(=O)Nc3ccc(C(F)(F)F)cc3)ccc2O[C@H]1CN(C)Cc1ccc(Cl)c(Cl)c1	·	1	·	·	·	·
CCN(CC)c1ccc(Nc2nc(N3CCOCC3)c3ccccc3n2)cc1	6	55*	9	10	22	5.7µM*
O=C(CSc1ccc(-c2ccccn2)nn1)NC1CCCC1	4	59*	1	1	4	18µM*
COc1ccc(S(=O)(=O)N[C@@H]2C=C[C@@H](CC(=O)NCCc3ccncc3)O[C@@H]2CO)cc1	·	9	·	·	·	·
